Results gathered from unrelated publications.
Lines come from different studies, so protocols differ.
Cell line: PC-3
Observed: cell growth or viability

SMILES | test | conditions | measurement | result
COc1ccc(C(=O)/C=C/c2ccc(Cl)c(Cl)c2)cc1S(N)(=O)=O | SRB | 48 h | GI50 | 1.9 µM
O=C(CN1C(=O)/C(=C/c2ccco2)SC1=S)Nc1ccccc1 | MTT | 10 µM | inhibition | 23.1%
COc1ccc(C(=O)/C=C/c2ccc3ccccc3c2)cc1S(N)(=O)=O | SRB | 48 h | GI50 | 1.8 µM
Cc1cc(C)cc(COc2cc3c(cc2OCc2cc(C)cc(C)c2)[C@H]2C[C@](O)(Cc4cn(Cc5ccc(C#N)cc5)nn4)C[C@H](C)N2CC3)c1 | MTT |  | IC50 | 0.371 µM
O=C(Nc1cccc(Oc2ccccn2)c1)C1CCCN(C(=O)c2cc(C(F)(F)F)cc(C(F)(F)F)c2)C1 (stereo not drawn) | WST-1 | 100 µM | inhibition | 0%
Cc1cc(C)cc(COc2cc3c(cc2OCc2cc(C)cc(C)c2)[C@H]2C[C@](O)(Cc4cn(Cc5ccc6ccccc6c5)nn4)C[C@H](C)N2CC3)c1 | MTT |  | IC50 | 0.264 µM
O=C(Nc1cccc(N2CCCC2=O)c1)C1CCCN(C(=O)c2cc(C(F)(F)F)cc(C(F)(F)F)c2)C1 (stereo not drawn) | WST-1 | 100 µM | inhibition | 0%
O=C(CN1C(=O)/C(=C/c2cccc(Cl)c2)SC1=S)Nc1ccccc1 | MTT | 10 µM | inhibition | 21%
Cc1c(OCC(F)(F)F)ccnc1COc1ccc(NC(=O)Nc2cccc(C(F)(F)F)c2)cc1 | MTT | 72 h | IC50 | > 100 µM
COc1cc2ncnc(Nc3ccc(F)c(Cl)c3)c2cc1NC(=O)N/N=C/c1cccn1CCCN1CCOCC1 | MTT | 72 h | IC50 | 0.05 µM
C=CCOc1cccc(NC(=O)C2CCCN(C(=O)c3cc(C(F)(F)F)cc(C(F)(F)F)c3)C2)c1 (stereo not drawn) | WST-1 | 100 µM | inhibition | 0%
Cc1c(OCC(F)(F)F)ccnc1COc1ccc(NC(=O)Nc2ccc(Cl)c(C(F)(F)F)c2)cc1 | MTT | 72 h | IC50 | 54.2 µM
COc1cc2ncnc(Nc3ccc(F)c(Cl)c3)c2cc1NC(=O)N/N=C/CN1CCCCC1 | MTT | 72 h | IC50 | 5.76 µM
Cc1cc(C)cc(COc2cc3c(cc2OCc2cc(C)cc(C)c2)[C@H]2C[C@](O)(Cc4cn(Cc5ccc(-c6ccccc6)cc5)nn4)C[C@H](C)N2CC3)c1 | MTT |  | IC50 | 0.206 µM
CN1CCN(CCCn2cccc2/C=N/NC(=O)Nc2cc3c(Nc4ccc(F)c(Cl)c4)ncnc3cc2O[C@H]2CCOC2)CC1 | MTT | 72 h | IC50 | 2.06 µM
COc1cc2c(c(OC)c1OC)-c1ccc(OC)c(=O)cc1[C@@H](NC(C)=O)CC2 | MTT | 10 µM | inhibition | 58.6%
COc1ccc(C(=O)/C=C/c2c(F)cccc2Cl)cc1S(N)(=O)=O | SRB | 48 h | GI50 | 4.7 µM
O=C(Nc1cccc(Oc2ccccc2)c1)C1CCCN(C(=O)c2cccc(-c3ccco3)c2)C1 (stereo not drawn) | WST-1 | 100 µM | inhibition | 0%
O=C(CN1C(=O)/C(=C/c2cccs2)SC1=S)Nc1ccccc1 | MTT | 10 µM | inhibition | 5.3%
COc1ccc(C(=O)/C=C/c2ccccc2Br)cc1S(N)(=O)=O | SRB | 48 h | GI50 | 4.3 µM
Cc1cc(C)cc(COc2cc3c(cc2OCc2cc(C)cc(C)c2)[C@H]2C[C@](O)(Cc4cn(-c5ccccc5)nn4)C[C@H](C)N2CC3)c1 | MTT |  | IC50 | 0.264 µM

SMILES | test | conditions | measurement | result
Cc1ncsc1-c1ccc(CNC(=O)[C@@H]2C[C@@H](O)CN2C(=O)[C@@H](NC(=O)CCCCCCCCCC(=O)N2CCN(CC[C@H](NC(=O)C3(N)CCN(c4ncnc5[nH]ccc45)CC3)c3ccc(Cl)cc3)CC2)C(C)(C)C)cc1 |  | 72 h | GI50 | 0.18 µM
O=C(N/N=C/CN1CCCC1)Nc1cc2c(Nc3ccc(F)c(Cl)c3)ncnc2cc1O[C@H]1CCOC1 | MTT | 72 h | IC50 | 3.89 µM
COc1ccc(-c2ccc(-c3ccc(C(=N)N)nc3)s2)cc1 |  |  | GI50 | 1.68 µM
COc1cccc(NC(=O)CN2C(=O)/C(=C/C3CC3)SC2=S)c1 | MTT | 10 µM | inhibition | 18.6%
COc1ccnc(COc2ccc(NC(=O)Nc3ccc(Cl)c(C(F)(F)F)c3)cc2)c1OC | MTT | 72 h | IC50 | > 100 µM
O=C(CN1C(=O)/C(=C/c2ccc[nH]2)SC1=S)Nc1ccccc1 | MTT | 10 µM | inhibition | 22.7%
O=C(Nc1cccc(CN2CCOCC2)c1)C1CCCN(C(=O)c2cc(C(F)(F)F)cc(C(F)(F)F)c2)C1 (stereo not drawn) | WST-1 | 100 µM | inhibition | 0%
CC/C(=C(\c1ccccc1)c1ccc(OCCN(C)C)cc1)c1ccccc1 | ATP luminescence | 72 h | EC90 | 31 µM
COc1cc2ncnc(Nc3ccc(F)c(Cl)c3)c2cc1NC(=O)N/N=C/c1cccn1CCCN1CCCCC1 | MTT | 72 h | IC50 | 1.06 µM
COc1cccc(/C=C2\SC(=S)N(CC(=O)Nc3ccccc3)C2=O)c1 | MTT | 10 µM | inhibition | 10.6%
COc1ccc(C(=O)/C=C/c2cccc(Br)c2)cc1S(N)(=O)=O | SRB | 48 h | GI50 | 2 µM
Cc1cc(C)cc(COc2cc3c(cc2OCc2cc(C)cc(C)c2)[C@H]2C[C@](O)(Cc4cn(Cc5cnccn5)nn4)C[C@H](C)N2CC3)c1 | MTT |  | IC50 | 0.48 µM
COCCCOc1ccnc(COc2ccc(NC(=O)Nc3ccc(Cl)cc3)cc2)c1C | MTT | 72 h | IC50 | > 100 µM
O=C(c1ccccc1)c1cccc(NC(=O)C2CCCN(C(=O)c3cc(C(F)(F)F)cc(C(F)(F)F)c3)C2)c1 (stereo not drawn) | WST-1 | 100 µM | inhibition | 0%
COc1ccccc1/C=C/C(=O)c1ccc(OC)c(S(N)(=O)=O)c1 | SRB | 48 h | GI50 | 4.8 µM
COc1cc2ncnc(Nc3ccc(F)c(Cl)c3)c2cc1NC(=O)N/N=C/CN(C)C | MTT | 72 h | IC50 | 2.78 µM
COc1ccc(-c2ccc(-c3ccc(C(=N)N)nc3)s2)cc1Cl |  |  | GI50 | 1.78 µM
O=C(N/N=C/CN1CCCCC1)Nc1cc2c(Nc3ccc(F)c(Cl)c3)ncnc2cc1O[C@H]1CCOC1 | MTT | 72 h | IC50 | 0.81 µM
C/C=C/C(=O)Nc1ccc(CCn2cc(C[C@@]3(O)C[C@@H]4c5cc(OCc6cc(C)cc(C)c6)c(OCc6cc(C)cc(C)c6)cc5CCN4[C@@H](C)C3)nn2)cc1 | MTT |  | IC50 | 0.273 µM
O=C(CN1C(=O)/C(=C/c2cccc(Br)c2)SC1=S)Nc1ccccc1 | MTT | 10 µM | inhibition | 27.3%
CN1CCN(C/C=N/NC(=O)Nc2cc3c(Nc4ccc(F)c(Cl)c4)ncnc3cc2O[C@H]2CCOC2)CC1 | MTT | 72 h | IC50 | 1.83 µM
